From ChEMBL document CHEMBL4028901, “Novel Antitubercular 6-Dialkylaminopyrimidine Carboxamides from Phenotypic Whole-Cell High Throughput Screening of a SoftFocus Library: Structure-Activity Relationship and Target Identification Studies” (J Med Chem, 2017)
In brackets after ≈: the same amount, converted by molar mass.

Legend:
[1] = test system: Vero; assay: Cytotoxicity against African green monkey Vero cells assessed as reduction in cell viability by MTT assay; format: cell-based; conditions: Chlorocebus sabaeus
In short: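 MTT assay in Vero cells, samples in triplicate on one occasion. Stocks at 20 mg/mL in DMSO, diluted in complete medium as 10-fold serial dilutions over 6 concentrations. Emetine used as reference. IC50 derived by non-linear dose-response curve fitting.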

[2] = Kinetic solubility of the compound in pH 7.4 solution at 10 to 220 uM after 2 hrs by shake flask method; format: physicochemical; conditions: for Kinetic_solubility: buffer, pH 7.4, 2 h, 220 µM; for solubility kinetic at 2 h: pH 7.4 solution, pH 7.4, read-out: Kinetic_solubility
[3] = test system: Mycobacterium tuberculosis; assay: Antibacterial activity against Mycobacterium tuberculosis H37RvMA grown in GAST/Fe medium measured 7 to 14 days post inoculation by broth microdilution method; format: functional
In short: (§1)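 H37RvMa grown to OD600 0.6–0.7, diluted 1:100 in GAST/Fe. Compounds two-fold serially diluted from a top concentration of 640 μM, in duplicate. Incubated at 37 °C with humidification.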

[4] = test system: Mycobacterium tuberculosis; assay: Antibacterial activity against Mycobacterium tuberculosis H37RvMA grown in 7H9/ADC medium measured 7 to 14 days post inoculation by broth microdilution method; format: functional
[5] = test system: Mycobacterium tuberculosis; assay: Antibacterial activity against wild type Mycobacterium tuberculosis H37Rv grown in GAST/Fe medium measured on day 14 post inoculation by broth microdilution method; format: functional; conditions: 336 h; in short: as §1
[6] = Lipophilicity, log P of the compound at 100 uM at pH 7.4 after 3 hrs by shake-flask method; format: physicochemical; conditions: buffer
In short: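 Shake-flask method run in triplicate. A 10 mM stock was spiked into a 1:1 mixture of phosphate buffer (pH 7.4) and n-octanol, then shaken at 1500 rpm on an orbital shaker for 3 h at room temperature.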

[7] = Kinetic solubility of the compound in fasted-state simulated intestinal fluid at 10 to 220 uM at pH 6.5 after 2 hrs by shake flask method; format: physicochemical; conditions: read-out: Kinetic_solubility
In short: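 Miniaturised shake flask. 10 mM DMSO stocks spiked 1:50 into duplicate FaSSIF (pH 6.5), 2% final DMSO. Shaken 2 h at 25 °C, filtered, analysed by HPLC-DAD against calibration standards (10–220 μM).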

[8] = test system: Mycobacterium tuberculosis; assay: Antibacterial activity against cytochrome bd oxidase knockout GFP-fused Mycobacterium tuberculosis H37RvMA grown in 7H9/GLU/ADC medium measured on day 7 and day 14 post inoculation by fluorescence plate reader assay; format: functional

Row | SMILES | IC50 [1] | Kinetic_solubility [2] | MIC99 [3] | MIC99 [4] | MIC99 [5] | solubility kinetic at 2 h [2] | logD at 3 h, 100 µM [6] | solubility kinetic at 2 h [7] | MIC99 [8]
1 | CN1CCN(c2cccc(NC(=O)c3cc(N(C)Cc4ccc(F)cc4)ncn3)c2)CC1 | 118 µM | 74 µM | 37 µM (≈ 16.1 µg/mL) | 37 µM (≈ 16.1 µg/mL) |  |  |  |  | 
2 | NNC(=O)c1ccncc1 [ISONIAZID] |  |  |  |  | 0.18 µM (≈ 0.0247 µg/mL) |  |  |  | 
3 | CN(CCc1ccccc1)c1cc(C(=O)Nc2ccccc2)ncn1 |  | < 5 µM |  | 80 µM (≈ 26.6 µg/mL) |  |  |  |  | 
4 | CN(Cc1ccc(F)cc1)c1ccnc(C(=O)Nc2ccccc2)c1 | 298 µM |  | 10 µM (≈ 3.35 µg/mL) |  |  | < 5 µM |  |  | 
5 | CN1CCN(c2ccc(NC(=O)c3cc(N(C)Cc4ccc(C(F)(F)F)nc4)ncn3)cc2)CC1 | 45.2 µM | 165 µM | 12.5 µM (≈ 6.07 µg/mL) | 12.5 µM (≈ 6.07 µg/mL) |  |  |  |  | 
6 | CN(Cc1ccc(F)cc1)c1cc(C(=O)Nc2ccon2)ncn1 |  |  | 160 µM (≈ 52.4 µg/mL) | > 50 µM |  |  |  |  | 
7 | Cc1nc(C(=O)Nc2ccccc2)cc(N(C)Cc2ccc(Cl)cc2)n1 |  |  | > 160 µM | > 160 µM |  |  |  |  | 
8 | Cc1c(C(=O)Nc2ccc(F)cc2)ncnc1N(C)Cc1ccc(F)cc1 | 271 µM |  | 37 µM (≈ 13.6 µg/mL) | > 50 µM |  | < 5 µM |  |  | 
9 | CN(Cc1ccc(F)cc1)c1cc(C(=O)Nc2ccc(N3CCOCC3)cc2)ncn1 | 237 µM | < 5 µM | 0.6 µM (≈ 0.253 µg/mL) | 0.78 µM (≈ 0.329 µg/mL) |  |  |  |  | 
10 | CN(Cc1ccccc1)c1cc(C(=O)Nc2ccccc2)ncn1 | 314 µM | < 5 µM | 10 µM (≈ 3.18 µg/mL) | 20 µM (≈ 6.37 µg/mL) |  |  |  |  | 
11 | CN(Cc1ccccc1)c1cc(C(=O)N(C)c2ccccc2)ncn1 |  |  |  | > 160 µM |  |  |  |  | 
12 | CN(Cc1ccccn1)c1cc(C(=O)Nc2ccccc2)ncn1 |  |  |  | > 160 µM |  |  |  |  | 
13 | CN(CC1CCCCC1)c1cc(C(=O)Nc2ccccc2)ncn1 | 178 µM |  | 40 µM (≈ 13 µg/mL) | > 50 µM |  |  |  |  | 
14 | C[C@H]1COc2c(N3CCN(C)CC3)c(F)cc3c(=O)c(C(=O)O)cn1c23 [LEVOFLOXACIN] |  |  |  |  | 0.64 µM (≈ 0.231 µg/mL) |  |  |  | 
15 | CN(Cc1ccc(F)cc1)c1nc(C(=O)Nc2ccccc2)cs1 | 279 µM |  | > 50 µM | > 50 µM |  | < 5 µM |  |  | 
16 | COc1ccc(NC(=O)c2ccnc(N(C)Cc3ccc(F)cc3)n2)cc1 | 273 µM |  | > 50 µM | > 50 µM |  | < 5 µM |  |  | 
17 | COc1ccc(NC(=O)c2cc(N(C)Cc3cccc(F)c3)ncn2)cc1 | 272 µM |  | 5 µM (≈ 1.83 µg/mL) | 37 µM (≈ 13.6 µg/mL) | 2.5 to 5 µM (≈ 0.916 to 1.83 µg/mL) |  |  |  | 
18 | COc1ccc(NC(=O)c2cc(N(C)Cc3ccc(Cl)cc3)nc(NC3CC3)n2)cc1 |  | 5 µM | > 160 µM | > 50 µM |  |  |  |  | 
19 | COc1ccc(NC(=O)c2cc(N(C)Cc3ccc(Cl)cc3)nc(N)n2)cc1 |  |  | > 160 µM | > 50 µM |  | < 5 µM |  |  | 
20 | CN(Cc1ccc(F)cc1)c1cc(C(=O)Nc2ccccc2)cnn1 | 279 µM | 40 µM | > 50 µM | > 50 µM |  |  |  |  | 
21 | CN(Cc1ccc(F)cc1)c1cncc(C(=O)Nc2ccc(F)cc2)n1 | 282 µM |  | > 50 µM | > 50 µM |  | < 5 µM |  |  | 
22 | COc1ccc(NC(=O)c2cc(N(C)Cc3ccccc3)ncn2)cc1 | 287 µM |  | 10 µM (≈ 3.48 µg/mL) | 20 µM (≈ 6.97 µg/mL) |  |  | 4.07 | < 5 µM | >20 µM
23 | CC(C)NC(=O)c1cc(N(C)Cc2ccc(C(F)(F)F)cc2)ncn1 | 217 µM | 13 µM | > 160 µM | > 50 µM |  |  |  |  | 
24 | CN(Cc1ccccc1Cl)c1cc(C(=O)Nc2ccccc2)ncn1 |  | < 5 µM |  | > 160 µM |  |  |  |  | 

Row | SMILES | IC50 [1] | Kinetic_solubility [2] | MIC99 [3] | MIC99 [4] | MIC99 [5] | solubility kinetic at 2 h [2] | logD at 3 h, 100 µM [6] | solubility kinetic at 2 h [7] | MIC99 [8]
25 | CN(Cc1ccc(C#N)cc1)c1cc(C(=O)Nc2ccccc2)ncn1 |  |  | 20 µM (≈ 6.87 µg/mL) | > 50 µM |  | < 5 µM |  |  | 
26 | O=C(Nc1ccccc1)c1cc(OCc2ccccc2)ncn1 |  |  |  | > 160 µM |  |  |  |  | 
27 | CN(Cc1ccc(F)cc1)c1cc(C(Nc2ccc(F)cc2)C(F)(F)F)ncn1 (stereo unspecified) | 41.7 µM | < 5 µM | 19 µM (≈ 7.76 µg/mL) | 37 µM (≈ 15.1 µg/mL) |  |  |  |  | 
28 | Cc1csc(NC(=O)c2cc(N(C)Cc3ccc(F)cc3)ncn2)n1 |  | < 5 µM | 5 µM (≈ 1.79 µg/mL) | 37 µM (≈ 13.2 µg/mL) |  |  |  |  | 
29 | O=C(Nc1ccccc1)c1cc(NCc2ccccc2)ncn1 |  | < 5 µM |  | > 160 µM |  |  |  |  | 
30 | CN1CCN(c2ccc(NC(=O)c3cc(N(C)Cc4ccc(F)cc4)ncn3)cn2)CC1 | 126 µM | 150 µM | 19 µM (≈ 8.27 µg/mL) | > 50 µM |  |  |  |  | 
31 | CN(Cc1ccc(F)cc1)c1cc(-c2nnc(-c3ccccc3)[nH]2)ncn1 | 277 µM | < 5 µM | 25 µM (≈ 9.01 µg/mL) | > 50 µM |  |  |  |  | 
32 | CN(Cc1ccc(F)cc1)c1cc(NC(=O)c2ccccc2)ncn1 |  | 5 µM | > 160 µM |  |  |  |  |  | 
33 | CN(Cc1ccc(F)cc1)c1cc(C(=O)Nc2ccn(C)n2)ncn1 |  | 90 µM | 40 µM (≈ 13.6 µg/mL) | > 50 µM |  |  |  |  | 
34 | O=C(Nc1ccccc1)c1cc(N2CCc3ccccc3C2)ncn1 |  | < 5 µM | > 160 µM | > 160 µM |  |  |  |  | 
35 | CN(Cc1ccc(Cl)cc1)c1cc(C(=O)Nc2ccncc2)ncn1 | 282 µM | < 5 µM | 10 µM (≈ 3.54 µg/mL) |  |  |  |  |  | 
36 | O=C(Nc1ccccc1)c1ccc(=O)n(Cc2ccc(F)cc2)c1 | 310 µM | 170 µM | > 50 µM | > 50 µM |  |  |  |  | 
37 | CN(c1ccccc1)c1cc(C(=O)Nc2ccccc2)ncn1 |  | < 5 µM |  | > 160 µM |  |  |  |  | 
38 | CN(C)CCOc1ccc(NC(=O)c2cc(N(C)Cc3ccc(F)cc3)ncn2)cc1 |  | 155 µM | 12.5 µM (≈ 5.29 µg/mL) | 25 µM (≈ 10.6 µg/mL) |  |  |  |  | 
39 | CCN(Cc1ccc(Cl)cc1)c1cc(C(=O)Nc2ccccc2)ncn1 | 272 µM | 5 µM | 40 µM (≈ 14.7 µg/mL) | > 50 µM |  |  |  |  | 
40 | COCCOc1ccc(NC(=O)c2cc(N(C)Cc3ccc(F)cc3)ncn2)cc1 | 244 µM | < 5 µM | 1.56 µM (≈ 0.64 µg/mL) | 2.3 µM (≈ 0.944 µg/mL) |  |  |  |  | 
41 | CN(Cc1ccc(F)cc1)c1cc(C(=O)Nc2ccccc2)ncn1 | 297 µM | < 5 µM | 1.56 µM (≈ 0.525 µg/mL) | 6.25 µM (≈ 2.1 µg/mL) | 10 µM (≈ 3.36 µg/mL) |  |  |  | 
42 | CN(Cc1ccc(Cl)cc1)c1cc(C(=O)Nc2ccccc2)ncn1 | 207 µM | < 5 µM | 2.3 µM (≈ 0.811 µg/mL) | 5 µM (≈ 1.76 µg/mL) |  |  |  |  | 
43 | CC(=O)N1CCN(c2ccc(NC(=O)c3cc(N(C)Cc4ccc(C(F)(F)F)nc4)ncn3)cc2)CC1 | > 50 µM |  | 2.3 µM (≈ 1.18 µg/mL) | 4.7 µM (≈ 2.41 µg/mL) |  | < 5 µM |  |  | 
44 | CN(Cc1ccc(C(F)(F)F)cc1)c1cc(C(=O)Nc2ncn(C)n2)ncn1 | 28 µM | 173 µM | 10 µM (≈ 3.91 µg/mL) | 50 µM (≈ 19.6 µg/mL) |  |  |  |  | 
45 | CN(Cc1cccc(Cl)c1)c1cc(C(=O)Nc2ccccc2)ncn1 |  | < 5 µM | 10 µM (≈ 3.53 µg/mL) | 20 µM (≈ 7.06 µg/mL) |  |  |  |  | 
46 | COc1ccc(NC(=O)c2cc(N(C)Cc3ccc(F)cc3)ncn2)cc1 | 60.5 µM | 62 µM | 2.5 µM (≈ 0.916 µg/mL) | 5 µM (≈ 1.83 µg/mL) |  |  |  |  | 
47 | CN(Cc1ccc(C(F)(F)F)nc1)c1cc(C(=O)Nc2ccc(N3CCOCC3)cn2)ncn1 | 211 µM | < 5 µM | 2.3 µM (≈ 1.09 µg/mL) | 3.13 µM (≈ 1.48 µg/mL) |  |  |  |  | 
